As a reminder, the Kd is the free concentration of one partner at which half of the binding sites on the other are occupied at equilibrium, for simple one-to-one binding.

The chains are these.
B1: NELF-E aptamer (parent)
chain: CCCAACGACUGCCGAGCGAGAUUACGCUUGAGCGCCCCACUGAGGAUGCCCACGGGCGAUUGGGGCACGG
B2: GFP aptamer (parent)
chain: GCUUCUGGACUGCGAUGGGAGCACGAAACGUCGUGGCGCAAUUGGGUGGGGAAAGUCCUUAAAAGAGGGCCACCACAGAAGC

The variants in the first data set derive from B1. The data set can be described thus: HiTS-RAP. Particulars: with NELF-E (Drosophila). In outline:
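Aptamer DNA templates bearing a T7 promoter and a ter site were sequenced on an Illumina GAIIx flowcell. T7 RNA polymerase then transcribed them in situ, and GST-Tus halted transcription over 30 minutes at 37°C. After a 30-minute room-temperature equilibration with NELF-E-mOrange at 0.064 to 1000 nM in HEPES binding buffer, clusters were imaged, using only the first binding curve. Intensities normalised to sequencing intensity were averaged per sequence and fitted with weighted Hill fits to give Kd, retaining only fits whose variance stayed under 1,000,000.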
In the case of CCCAACGACUGCCGAGCGAGAUUACGCUUGAGCGCCCCACUGAGGAUGCCCACGGGCGAUUGCGGCACGG, the Kd is 33.8 nM.
Still for that read-out and setting: under CCCAACGACUGCCGAGCGAGAUUACGCUUGAGCGCCCCACUGAGGAUGCCCACGGGCGAUUGUGGCACGG stands 10.3 nM.
Still for that read-out and setting: the value for CCCAACGACUGCCGAGCGAGAUUACGCUUGAGCGCCCCACUGAGGAUGCCCACGGGCGAUUGAGGCACGG was 12.8 nM; that for CCCAACGACUGCCGAGCGAGAUUACGCUUGAGCGCCCCACUGAGGAUGCCCACGGGCGAUUGGGUCUCGG was 8.45 nM.
The same measure, in the same setting: the value for CCCAACGACUGCCGAGCGAGAUUACGCUUGAGCGCCCCACUGAGGAUGCCCACGGGCGAUUGGGUCACGG was 6.03 nM; that for CCCAACGACUGCCGAGCGAGAUUACGCUUGAGCGCCCCACUGAGGAUGCCCACGGGCGAUUGGGCCACGG was 14 nM; that for CCCAACGACUGCCGAGCGAGAUUACGCUUGAGCGCCCCACUGAGGAUGCCCACGGGCGAUUGGGACACGG was 4.39 nM.
Turning to CCCAACGACUGCCGAGCGAGAUUACGCUUGAGCGCCCCACUGAGGAUGCCCACGGGCGAUUGGCUCACGG, the Kd amounted to 5.12 nM.

Another data set covers variants of B2. The data set can be described thus: HiTS-RAP. The settings on record: with EGFP. In short, it runs like this: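 Aptamer DNA templates carrying a T7 promoter and ter site were sequenced on an Illumina GAIIx flowcell, then transcribed in situ by T7 RNA polymerase and halted by GST-Tus (30 minutes, 37°C). Clusters were imaged after 30-minute room-temperature equilibration with EGFP-mOrange at 0.04 nM to 625 nM in fivefold steps. Intensities were decay-corrected, normalised to sequencing intensity and averaged per sequence. Kd came from weighted Hill fits per lane, geometrically averaged over three lanes, with non-rising sequences set to 125 nM.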
As to GCUUCUGGCCUGCGAUGGGAGCACGAAACGUCGUGGCGCAAUUGGGUGGGGAAAGUCCUUAAAAGAGGGCCACCACAGAAGC, the Kd stood at 8 nM.
Consider GCUUCUGGGCUGCGAUGGGAGCACGAAACGUCGUGGCGCAAUUGGGUGGGGAAAGUCCUUAAAAGAGGGCCACCACAGAAGC, for which the Kd is 14.8 nM.
The same measure, in the same setting: under GCUUCUGGUCUGCGAUGGGAGCACGAAACGUCGUGGCGCAAUUGGGUGGGGAAAGUCCUUAAAAGAGGGCCACCACAGAAGC stands 6.86 nM.
Turning to GCUUCUGUACUGCGAUGGGAGCACGAAACGUCGUGGCGCAAUUGGGUGGGGAAAGUCCUUAAAAGAGGGCCACCACAGAAGC, the Kd came to 5.56 nM.
On to GCUUCUGCACUGCGAUGGGAGCACGAAACGUCGUGGCGCAAUUGGGUGGGGAAAGUCCUUAAAAGAGGGCCACCACAGAAGC, for which the Kd was 61.5 nM.
On the same count and under the same terms, the value for GCUUCUGAACUGCGAUGGGAGCACGAAACGUCGUGGCGCAAUUGGGUGGGGAAAGUCCUUAAAAGAGGGCCACCACAGAAGC was 26.7 nM.
Still for that read-out and setting: under GCUUCUGGAAUGCGAUGGGAGCACGAAACGUCGUGGCGCAAUUGGGUGGGGAAAGUCCUUAAAAGAGGGCCACCACAGAAGC stands 3.61 nM; under GCUUCUGGAUUGCGAUGGGAGCACGAAACGUCGUGGCGCAAUUGGGUGGGGAAAGUCCUUAAAAGAGGGCCACCACAGAAGC, 4.3 nM.
The same measure, in the same setting: the value for GCUUCUGGAGUGCGAUGGGAGCACGAAACGUCGUGGCGCAAUUGGGUGGGGAAAGUCCUUAAAAGAGGGCCACCACAGAAGC was 4.07 nM; that for GCUUCUGGAUUGCGAUGGGGGCACGAAACGUCGUGGCGCAAUUGGGUGGGGAAAGUCCUUAAAAGAGGGCCACCACAGAAGC was 3.79 nM; that for GCUGCUGGACUGCGAUGGGAGCACGAAACGUCGUGGCGCAAUUGGGUGGGGAAAGUCCUUAAAAGAGGGCCACCACAGAAGC was 4.6 nM.
For GCUACUGGACUGCGAUGGGAGCACGAAACGUCGUGGCGCAAUUGGGUGGGGAAAGUCCUUAAAAGAGGGCCACCACAGAAGC, the Kd is 4.17 nM.
On the same count and under the same terms, under GCUCCUGGACUGCGAUGGGAGCACGAAACGUCGUGGCGCAAUUGGGUGGGGAAAGUCCUUAAAAGAGGGCCACCACAGAAGC stands 7.99 nM.
Take GCUUCUGGGCUGCGAUGGGAGCACGAGACGUCGUGGCGCAAUUGGGUGGGGAAAGUCCUUAAAAGAGGGCCACCACAGAAGC: the Kd was determined as 21 nM.
The same measure, in the same setting: the value for GCUUCUGAACUGCAAUGGGAGCACGAAACGUCGUGGCGCAAUUGGGUGGGGAAAGUCCUUAAAAGAGGGCCACCACAGAAGC was 20.2 nM; that for GCGUCUGGACUGCGAUGGGAGCACGAAACGUCGUGGCGCAAUUGGGUGGGGAAAGUCCUUAAAAGAGGGCCACCACAGAAGC was 5.4 nM; that for GCAUCUGGACUGCGAUGGGAGCACGAAACGUCGUGGCGCAAUUGGGUGGGGAAAGUCCUUAAAAGAGGGCCACCACAGAAGC was 3.51 nM.
On to GCCUCUGGACUGCGAUGGGAGCACGAAACGUCGUGGCGCAAUUGGGUGGGGAAAGUCCUUAAAAGAGGGCCACCACAGAAGC, for which the Kd stood at 4.42 nM.
Regarding GCUUCUAGACUGCGAUGGGAGCACGAAACGUCGUGGCGCAAUUGGGUGGGGAAAGUCCUUAAAAGAGGGCCACCACAGAAGC, the Kd turned out to be 43.8 nM.
Consider GCUUCUCGACUGCGAUGGGAGCACGAAACGUCGUGGCGCAAUUGGGUGGGGAAAGUCCUUAAAAGAGGGCCACCACAGAAGC, for which the Kd amounted to 88.1 nM.
The same measure, in the same setting: under GCUUCUUGACUGCGAUGGGAGCACGAAACGUCGUGGCGCAAUUGGGUGGGGAAAGUCCUUAAAAGAGGGCCACCACAGAAGC stands 23.4 nM.
Still for that read-out and setting: the value for GCUUCGGGACUGCGAUGGGAGCACGAAACGUCGUGGCGCAAUUGGGUGGGGAAAGUCCUUAAAAGAGGGCCACCACAGAAGC was 7.45 nM; that for GCUUCCGGACUGCGAUGGGAGCACGAAACGUCGUGGCGCAAUUGGGUGGGGAAAGUCCUUAAAAGAGGGCCACCACAGAAGC was 8.4 nM.
On to GCUUCAGGACUGCGAUGGGAGCACGAAACGUCGUGGCGCAAUUGGGUGGGGAAAGUCCUUAAAAGAGGGCCACCACAGAAGC, for which the Kd was found to be 8.81 nM.
Consider GCUUCUGGAGUGCGAUGGGGGCACGAAACGUCGUGGCGCAAUUGGGUGGGGAAAGUCCUUAAAAGAGGGCCACCACAGAAGC, for which the Kd stood at 4.36 nM.
The same measure, in the same setting: under GCUUAUGGACUGCGAUGGGAGCACGAAACGUCGUGGCGCAAUUGGGUGGGGAAAGUCCUUAAAAGAGGGCCACCACAGAAGC stands 8.09 nM; under GCUUGUGGACUGCGAUGGGAGCACGAAACGUCGUGGCGCAAUUGGGUGGGGAAAGUCCUUAAAAGAGGGCCACCACAGAAGC, 5.26 nM.
On to GCUUUUGGACUGCGAUGGGAGCACGAAACGUCGUGGCGCAAUUGGGUGGGGAAAGUCCUUAAAAGAGGGCCACCACAGAAGC, for which the dissociation constant (Kd) was found to be 4.3 nM.
Same read-out and setting: the value for GCUUCUGGAUUGCGAUGGGAGCGCGAAACGUCGUGGCGCAAUUGGGUGGGGAAAGUCCUUAAAAGAGGGCCACCACAGAAGC was 5.08 nM.

For the origin of these results see the RNAGym collection of RNA variant scans (doi:10.1038/nmeth.2970).
